Results from paper PMC3201811 (Journal of inorganic biochemistry, 2011).
pIC50: −log10 of the molar value.

How the values were obtained:
Jurkat-shBak cells [1] = assay: PS exposure; format: cell-based, human; conditions: 24 h
Procedure, shortened: (§1)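 Jurkat cells with Bak knocked down by RNA interference, and empty-vector controls (CN), were exposed to test compound for 24 h; cisplatin at 25 μM served as reference. Samples were diluted to 1 ml and read by flow cytometry.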

Jurkat-CN cells [2] = assay: PS exposure; format: cell-based, human; conditions: 24 h
Procedure, shortened: as §1

Jurkat-CN cells [3] = assay: Necrotic versus apoptotic cell death, Trypan blue staining and morphology; format: cell-based, human; conditions: control Jurkat cells, 24 h
Procedure, shortened: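 Jurkat-CN (empty-vector) and Jurkat-shBak cells were treated with test compound or cisplatin for 24 h, then stained with Trypan blue. Stained cells were scored as necrotic. Unstained cells showing blebbing and/or chromatin condensation were scored as apoptotic. Values are mean ± SD of three independent experiments.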

[4] = cited from earlier work
Jurkat cells [5] = assay: Cytotoxicity, cell death by annexinV-PE labeling and flow cytometry, 24 h; format: cell-based, human
Procedure, shortened: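 Jurkat (clone E6.1) in RPMI 1640 with 5% FCS, L-glutamine and penicillin/streptomycin, seeded at 3×10⁵ cells/ml. Cells were exposed to a range of test compound concentrations for 24 h. Fluorescent cells were counted by flow cytometry. Values are mean ± SD of three independent experiments.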

Jurkat cells [6] = assay: Protection by antioxidants; format: cell-based, human; conditions: 24 h, superoxide scavenger MnTBAP
Procedure, shortened: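 Jurkat cells were cultured for 24 h with test compound alone or together with MnTBAP (superoxide anion scavenger), glutathione or N-acetylcysteine. Collapse of mitochondrial transmembrane potential was measured at the end by flow cytometry. Values are mean ± SD of 4 independent experiments.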

Jurkat cells [7] = assay: Growing potential after removal of compounds and NAC, Trypan blue counting; format: cell-based, human; conditions: 24h treatment with compound alone, viable cells 24 h and 48 h after removal
Procedure, shortened: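 Jurkat cells were treated with test compound, with or without NAC, for 24 h. They were then washed and transferred to fresh medium. Total cell number and viability were measured 24 and 48 h after removal of compound and NAC, by Trypan blue staining and counting in a Neubauer haemocytometer. Values are mean ± SD of three independent experiments.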

PBMC from healthy donors = assay: Cytotoxicity, cell death by annexinV-PE labeling and flow cytometry, 24 h; format: cell-based, human; conditions: 25 μM
Procedure, shortened: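 PBMC came from healthy donors, were freshly isolated by Ficoll-Paque density centrifugation and kept in complete RPMI 1640 medium. They were exposed to a range of test compound concentrations for 24 h. Positive cells were quantified by flow cytometry. Values are mean ± SD of three independent experiments.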

Jurkat-shBak cells [8] = assay: Necrotic versus apoptotic cell death, Trypan blue staining and morphology; format: cell-based, human; conditions: 24 h

Compound	sensitivity of Jurkat-shBak cells, in words (Jurkat-shBak cells [1])	death of cells (Jurkat-CN cells [2]; 25 μM, Jurkat control (CN) cells)	type of cell death (necrosis versus apoptosis) (Jurkat-CN cells [3])	time stable in solution [4] [h]	pIC50 (Jurkat cells [5])	killing of cells (Jurkat cells [5]; 25 μM) [%]	cells bound annexin V-PE (Jurkat-CN cells [2]; 10 μM, control Jurkat cells)	protection from toxicity by MnTBAP (Jurkat cells [6])	growing potential after transfer to fresh medium (Jurkat cells [7])	dead cells (PBMC from healthy donors) [%]	type of cell death (necrosis versus apoptosis) (Jurkat-shBak cells [8])
N.N.[Cl][Pt][Cl] [cisplatin, reference compound]	completely resistant	around 60%	–	–	–	–	–	–	–	–	–
[Au{κ^2-C,N-C6H4(PPh2=N(C6H5)-2}(P{Cp(m-C6H4-SO3Na)2} 3)Cl]PF6 [compound 3]	almost completely resistant	–	necrosis and apoptosis at similar levels	≤ 24	4.79	96	around 50%	almost completely protected	A fraction of cells	33.5	both apoptotic and necrotic cell death were prevented
